# Assay outcomes (PubChem)
# Runt-SMMHC FRET – inhibitors of RUNX1 Runt–CBFb-SMMHC binding, primary screen, biochemical, FRET, Cerulean-Runt, Venus-CBFb-SMMHC, uHTS; AID 1434, 2008; Cerulean-Runt/Venus-CBFb-SMMHC FRET ratio 530/480, 1 h; Runt-related transcription factor 1 (Homo sapiens) + Core-binding factor subunit beta …; inhibition, % at 20 µM; hit rate 0.74% among 220,000;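 active = mean inhibition across duplicate retests at 20 µM reaching about 50%, limit read from the data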;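 also: 0% = DMSO wells and 100% = wells with excess untagged CBFb-SMMHC; inhibitors lower the FRET ratio by blocking Runt binding to CBFb-SMMHC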
# Target sequence (Q01196 whole entry, looked up): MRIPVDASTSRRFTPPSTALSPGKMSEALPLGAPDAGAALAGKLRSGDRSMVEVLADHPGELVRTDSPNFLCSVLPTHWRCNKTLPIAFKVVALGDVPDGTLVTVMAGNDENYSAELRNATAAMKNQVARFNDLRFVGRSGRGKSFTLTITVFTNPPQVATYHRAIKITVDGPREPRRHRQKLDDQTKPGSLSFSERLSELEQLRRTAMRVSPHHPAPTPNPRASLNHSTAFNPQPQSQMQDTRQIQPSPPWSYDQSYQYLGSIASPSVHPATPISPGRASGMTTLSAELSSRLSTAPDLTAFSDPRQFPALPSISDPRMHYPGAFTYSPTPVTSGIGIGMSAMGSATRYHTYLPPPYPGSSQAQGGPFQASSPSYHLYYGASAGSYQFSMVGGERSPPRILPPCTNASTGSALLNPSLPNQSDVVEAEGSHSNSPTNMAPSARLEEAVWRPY
# Target sequence (Q13951 whole entry, looked up): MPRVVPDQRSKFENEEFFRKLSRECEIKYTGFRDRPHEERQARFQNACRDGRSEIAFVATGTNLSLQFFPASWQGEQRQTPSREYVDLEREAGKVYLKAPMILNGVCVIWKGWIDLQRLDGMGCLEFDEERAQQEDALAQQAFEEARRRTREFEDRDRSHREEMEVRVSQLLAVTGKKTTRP
# zVAD death inh – inhibitors of zVAD-triggered necroptosis, primary screen, L929 cells | L929 zVAD necroptosis rescue, ATP luminescence, 24 h; with zVAD 60 µM | viability rescue, % at 10 µM | hit rate 0.38% among 220,000;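 active = activation, scaled between plate controls, above about 75%, limit read from the data; inactive = activation under that limit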;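 also: 0% = zVAD with DMSO and 100% = DMSO alone without zVAD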
# RanGTP-Imp inh – inhibitors of RanGTP-importin-beta interaction, primary screen, biochemical, FRET, CFP-Ran, YFP-importin-beta, homogeneous; Ran GTPase (GTP-bound) - importin-beta complex; AID 2216, 2009; hit rate 1.1% among 300,000; inhibition, % (concentration not given with the values); cell-free CFP-Ran/YFP-importin-beta FRET ratio;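 active = more than half of the replicate wells show a fall in the fluorescence ratio signal beyond about 16%, limit read from the data, passing the limit was not always enough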;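 also: 0% = DMSO wells and 100% = Ran loaded with GDP instead of GTP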
# Runt-CBFb FRET – inhibitors of RUNX1 Runt–CBFb binding, primary screen, biochemical, FRET, Cerulean-Runt, Venus-CBFb, uHTS. Runt-related transcription factor 1 (Homo sapiens) + Core-binding factor subunit beta …. Cerulean-Runt/Venus-CBFb FRET ratio 530/480, 1 h. inhibition, % at 20 µM. hit rate 0.46% among 220,000. AID 1496, 2009;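 active = inhibition over about 50% at 20 µM in the single-dose screen, limit read from the data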;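 also: 0% = DMSO wells and 100% = excess unlabeled CBFb competitor control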
#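 Buffer or medium: Tris pH 7.5 buffer with BSA. Assay system: Cerulean-labeled Runt domain protein. Amount: each fluorescent fusion protein 100 nM. Read-out basis: loss of energy transfer signal. Incubation: 1 h compound exposure, room temperature. Probe or stimulus: Venus-CBFb binding partner, 100 nM. Detection: FRET, excitation 422 nm, emission at 530 and 480 nm.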
# TNF death inh – inhibitors of TNF-alpha triggered necroptosis, primary screen, cell-based, Jurkat FADD-/-, single concentration. AID 463075, 2010. activation (protection from cell death), % at 10 µM. hit rate 0.068% among 220,000. Jurkat FADD-/- TNF necroptosis rescue, ATP luminescence, 24 h; 0 = TNF only, 100 = no-TNF cells;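 active = activation, meaning protection from cell death, of at least 50% relative to plate controls; inactive = activation below 50%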;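 also: necroptosis triggered by 40 ng/mL TNF-alpha added together with compound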
# Hck Nef HTS – inhibitors of Nef-activated human Hck kinase, primary screen, biochemical, Z-Lyte FRET, 384-well, Hck-YEEI | inhibition, % at 20 µM | Recombinant Hck-YEEI plus Nef, Z-Lyte FRET kinase assay | Tyrosine-protein kinase HCK (Homo sapiens), P08631 | AID 463187, 2010 | hit rate 0.68% among 220,000;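 active = Hck-Nef kinase inhibition above about 50%, limit read from the data; inactive = inhibition below that limit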;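 also: 0% = DMSO with Hck plus Nef and 100% = Hck alone without Nef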
# YIC FRET counter – YIC intramolecular FRET probe signal interference, dose response, counter-screen for RanGTP-importin-beta inhibitor project, biochemical, fluorescence FRET | shares compounds with RanGTP-Imp inh | Purified YIC probe, intramolecular FRET ratio YFP/CFP | IC50, µM | hit rate 40% among 1,000 | AID 435026, 2010;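 active = fitted half-maximal inhibitory concentration no more than tenfold above the top dose tested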
# * marks the source's active call; other numbers are inactive results; nt = not tested or not shown. Hits are enriched below; roughly 2.1% of the tested compounds scored in any of these assays.
SMILES,Runt-SMMHC FRET,zVAD death inh,RanGTP-Imp inh,Runt-CBFb FRET,TNF death inh,Hck Nef HTS,YIC FRET counter
Cc1nc2nc(CCNS(=O)(=O)c3ccc(Cl)cc3)cn2nc1C,nt,nt,18*,nt,nt,nt,32*
Cc1ccccc1-c1nnc(SCC(=O)NC2CCCC2)n1C,nt,nt,3,nt,nt,nt,nt
O=C(NCc1n[nH]c(=S)n1-c1ccc(Cl)c(Cl)c1)c1ccco1,nt,nt,4,nt,nt,nt,nt
CC(C)OCCCn1c(=N)c(S(=O)(=O)c2ccccc2)cc2c(=O)n3ccccc3nc21,nt,nt,-3,nt,nt,nt,nt
COCCNC(=O)C(C)OC(=O)c1cc2occc2n1C (stereo unspecified),0,-1,19*,2,-1,-2,>50
O=C1CS/C(=N\N=C\c2ccccc2Cl)N1CC1CC1,-3,0,0,-1,0,8,nt
Cc1cccc(NC(=O)c2cc3c(s2)-c2c(C)cccc2OC3)n1,61,-1,30*,-18,-4,87*,7.3*
CCN(CC)S(=O)(=O)c1ccc2oc(C(=O)NCCCN3CCOCC3)c(C)c2c1,0,-1,17*,0,-1,0,>50
CN(C)c1c(N)c(=O)oc2ccccc12,-4,-2,-1,0,0,14,nt
CS(=O)(=O)Nc1ccc(C(=O)Nc2ccccc2-c2ccccc2)cc1,nt,nt,0,nt,nt,nt,nt
CN(C)C=NC(=O)c1cc(C(=O)c2ccc(C(C)(C)C)cc2)c[nH]1,2,55,27*,0,0,-8,>50
COc1ccc2nc(C)cc(SCC(=O)NNC(=O)COc3ccc(C)cc3)c2c1,-8,0,5,-4,-1,-1,nt
CCN(/N=C/C=C/c1ccccc1)c1cc(=O)n(C)c(=O)[nH]1,1,2,27*,1,2,3,>50
O=C(O)c1cc(Nc2cc(Cl)c3nonc3c2[N+](=O)[O-])ccc1O,nt,nt,2,nt,nt,nt,nt
CN(C)S(=O)(=O)c1cccc(NC(=O)CNC2CCCCC2)c1,0,0,27*,-2,1,-1,>50
CCOC(=O)/C(C#N)=C1/SC(CC)C(=O)N1c1ccc(Br)cc1 (stereo unspecified),2,0,-7,0,0,1,nt
COc1ccc(C(=O)Nc2ccc(S(=O)(=O)Nc3onc(C)c3C)cc2)cc1,-7,0,27*,-1,-1,1,>50
CCN(CC)c1ccc(/C=C(/C#N)C(=O)NC(C)C)o1,-2,9,-2,-5,-1,18,nt
COc1ccc(CC(=O)OCC(=O)Nc2ccc(N3CCOCC3)cc2)cc1,0,1,-3,0,2,-47,nt
CC1(C)Cc2c(cnn2-c2ccccc2)C(=O)/C1=N\NC(=O)c1ccccc1O,0,0,3,1,0,-3,nt
Cc1cccc(/C=N/c2sc3c(c2C#N)CCN(Cc2ccccc2)C3)c1O,126*,0,36*,31,2,3,>50
O=C(Nc1ccccc1Oc1ccccc1)c1cccs1,nt,nt,-3,nt,nt,nt,nt
O=C(NC(=S)NNC(=O)c1ccccc1[N+](=O)[O-])c1ccccc1,38,0,0,13,-1,7,nt
Cc1ccnc(NC(=O)C2CCN(S(=O)(=O)c3ccc(Cl)c(C(F)(F)F)c3)CC2)c1,nt,nt,0,nt,nt,nt,nt
CC1=Nc2ccccc2/C1=C/c1sc(=O)n(CC(=O)N2CCCC2)c1O,4,0,3,-1,-3,0,nt
SMILES,Runt-SMMHC FRET,zVAD death inh,RanGTP-Imp inh,Runt-CBFb FRET,TNF death inh,Hck Nef HTS,YIC FRET counter
COc1ccccc1NC(=O)c1cc2ccccc2nc1C,1,1,23*,0,1,21,>50
CCOC(=O)c1sc(NC(=O)Nc2ccc(F)cc2)nc1C,2,4,18*,1,4,0,>50
CCOC(=O)c1ccc(NC(=S)N(CCN2CCCCCC2)Cc2cccs2)cc1,3,0,0,0,1,-4,nt
CCN1C(=O)C2(C(C#N)=C(N)Oc3n[nH]c(C(C)C)c32)c2ccccc21 (stereo unspecified),-12,0,26*,1,-1,1,>50
COc1ccccc1C(=O)NNC(=S)NC(=O)c1ccco1,0,3,8,6,1,-3,nt
O=[N+]([O-])c1cccc(-c2n[nH]c(=S)n2-c2ccc(Br)cc2)c1,13,2,23*,1,0,23,>50
COC(=O)[C@@H](NCc1cccc(CN([C@H](C(=O)OC)C(C)C)S(C)(=O)=O)c1)C(C)C,nt,nt,1,nt,nt,nt,nt
Cc1c2cnn(CC(=O)Nc3c(F)c(F)cc(F)c3F)c(=O)c2c(C)n1Cc1ccccc1F,-11,2,-2,-9,0,52*,nt
Cn1c2c(c(=O)n(C)c1=O)[C@@]1(C(=O)Nc3ccccc31)C(C#N)=C(N)O2,2,2,1,-6,-4,1,nt
COc1ccc(OC(=O)C2CC(=O)N(c3ccc(C)cc3)C2)cc1 (stereo unspecified),5,5,22*,-2,0,19,>50
O=C(Cc1cc(=O)oc2cc(O)ccc12)NCC1CCC(C(=O)O)CC1 (stereo unspecified),62*,0,32*,108*,-3,62*,9.8*
CCOC(=O)/C=C1\SCC(=O)N1CC(=O)c1ccc[nH]1,-3,-1,21*,nt,-4,1,>50
CCOC(=O)c1c(NC(N)=O)sc(C)c1C,0,1,-1,1,-1,0,nt
COc1ccc(S(=O)(=O)N2CC(C)OC(C)C2)cc1C(=O)N1CCCCC1 (stereo unspecified),nt,nt,1,nt,nt,nt,nt
CN(C)S(=O)(=O)c1ccc(N2CCCC2)c(C(=O)NC(c2ccccc2)c2ccccc2)c1,-5,-1,19*,-2,-5,-1,>50
NC(=O)COC(=O)CSc1ccc2ccccc2c1,-1,1,4,-2,1,-3,nt
Cc1ccc(NC(=O)COC(=O)Cc2ccsc2)c(C)c1,0,2,19*,0,1,19,>50
COc1ccc(NC(=O)c2ccc3snnc3c2)cc1,-6,0,96*,2,-1,9,>50
COc1ccccc1C(=O)c1cc2ccc(O)cc2oc1=O,127*,3,55*,114*,0,30,7.1*
